Pf gamet viab: P. falciparum stage V gametocyte viability inhibition; P. falciparum stage V gametocytes, ATP luminescence, 24 h; hit rate 0.065% among 150,000; AID 743093; inhibition, % at 10.9 µM;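 active means inhibition above the mean plus 3 SD of compounds within the control limits, set per campaign, cut at about 38% in these data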;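 further: 0% = DMSO wells and 100% = medium only without gametocytes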
FLuc act counter: affects firefly luciferase, flagging false hits in luciferase stimulation screens; P08659; ATPlite luciferase biochemical, luminescence, 10 min; 0 = ATP-free wells, 1 = DMSO control; activation factor at 10 µM; 200,000 tested, under 10 active; AID 1027;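 active means luciferase activation factor, scaled between plate controls, of at least 2 with compound at 10 µM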
Target sequence (P08659 whole entry, looked up): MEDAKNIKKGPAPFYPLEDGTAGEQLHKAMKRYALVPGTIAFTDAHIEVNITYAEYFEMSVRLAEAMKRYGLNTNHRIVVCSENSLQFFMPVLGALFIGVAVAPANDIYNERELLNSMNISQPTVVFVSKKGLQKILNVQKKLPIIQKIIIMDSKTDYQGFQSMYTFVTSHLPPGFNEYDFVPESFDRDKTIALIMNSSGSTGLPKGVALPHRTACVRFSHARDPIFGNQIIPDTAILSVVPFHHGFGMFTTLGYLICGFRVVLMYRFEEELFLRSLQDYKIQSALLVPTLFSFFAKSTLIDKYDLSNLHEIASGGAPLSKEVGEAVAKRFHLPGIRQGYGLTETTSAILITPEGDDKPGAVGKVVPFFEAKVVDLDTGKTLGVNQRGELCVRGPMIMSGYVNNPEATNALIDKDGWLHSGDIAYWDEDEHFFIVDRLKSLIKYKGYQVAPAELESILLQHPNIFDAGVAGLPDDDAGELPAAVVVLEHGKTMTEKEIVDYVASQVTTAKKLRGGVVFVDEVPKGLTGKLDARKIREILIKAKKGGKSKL
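Material: luciferase plus luciferin reagent, cell-free. Medium: PBS buffer for ATP. Also added: ATP substrate, dispensed from a 10.24 µM working solution in PBS. Doses: test compounds dosed from 2 mM stocks in 100% DMSO. Incubation: 10 min post-reagent at room temperature. Technique: light output (luminescence). Read-out basis: luminescence gain marking luciferase activators.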
NF-kB neuron act: compounds increasing NF-kB expression in human neuronal cells; NF-kB reporter expression; stronger effect = higher value; hit rate 1.6% among 190,000; fold change at 12.5 µM; in the data active means fold change above about 3.3
FLuc inh counter: Photinus pyralis luciferase inhibition counter-screen | ATPLite firefly luciferase biochemical luminescence, 10 min | inhibition, % at 10 µM | hit rate 1.5% among 200,000 | AID 1006;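 active means inhibition above about 50% when tested at 10 µM, limit read from the data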
APP 5'UTR act: APP 5'UTR luciferase reporter activation. SH-SY5Y APP 5'UTR luciferase reporter, luminescence; zero percent = DMSO vehicle wells. activation, % at 2 µM. hit rate 1% among 190,000. AID 1276;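 active means activation above a set limit, based on mean plus 3 SD of controls, cut at about 140% in these data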
STAT1 activator: STAT1 signaling activation; NIH 3T3 STAT1-luciferase reporter, IFN-gamma, luminescence; 100% = IFN-gamma alone, no compound; activation (% of control), % at 5.5 µM; hit rate 2.6% among 200,000;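 active means activation above the screen-wide mean activation plus 3 SD, cut at about 130% in these data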;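 further: raw ratio to IFN-gamma control signal so 100% means no change and 0% no light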
* hit, by the source's call; . = not tested or not shown. In the library only some 3.5% were active in any assay of this set; here they are far more common.

SMILES	Pf gamet viab	FLuc act counter	NF-kB neuron act	FLuc inh counter	APP 5'UTR act	STAT1 activator
COC(=O)CCC(=O)COc1ccc(OC)cc1C#N	-6	0.9	1.6	6	47	130*
Cc1nc(N)nc(N)c1CCCc1ccc(Cl)c(Cl)c1	17	.	.	.	.	.
CCc1nnc(NS(=O)(=O)c2ccc(NC(=S)NC(=O)/C=C/c3ccccc3)cc2)s1	41*	1	1.1	-1	-2	101
CCc1ccc(NC(=O)c2cc(C)on2)cc1	.	0.4	5.8*	61*	200*	115
Clc1ccccc1-c1nnc(-c2cccnc2)o1	-19	.	.	.	.	.
CC(=O)Oc1cccc(N2C(=O)c3ccc(C(=O)O)cc3C2=O)c1	1	1	1	-5	0	105
Cc1ccsc1C(=O)OCC(=O)N1CCc2ccccc2C1	-29	0.7	1.1	29	63	144*
COc1cccc(NC(=O)Nc2nccc(C)n2)c1	-6	0.2	4.1*	82*	109	69
COc1ccc(NC(=O)C2=CCN(S(=O)(=O)c3ccccc3)CC2)cc1OC	21	.	.	.	.	.
CCC(C)C(=O)N1CCc2cc(-c3csc(N)n3)ccc21 (stereo unspecified)	-10	0.3	2	67*	86	132*
COc1ccc(C=C2C(=O)c3ccccc3C2=O)cc1O	2	0.4	1.5	62*	9	97
CCCCN(C(=O)NC(=O)Nc1nc2ccc(OC)cc2s1)S(C)(=O)=O	-6	0.5	1.7	50*	24	123
O=C(Nc1ccc2c(c1)OCO2)N1CCN(Cc2ccco2)CC1	16	0.1	2.1	92*	101	93
O=C(Nc1ccccn1)C(=O)Nc1ccccn1	26	.	.	.	.	.
Cc1ccc(-c2nc3ccsc3c(=O)o2)cc1	.	0.8	2.9	18	5	129*
NC(=O)c1ccsc1NC(=O)c1ccc2c(c1)CCCC2	.	0.1	8.2*	91*	180*	139*
Cc1ccnc(N=Cc2nc(-c3ccccc3Br)oc2O)c1	-13	0.6	2	39	20	142*
Cc1cc(C)c(C)c(S(=O)(=O)NCC(=O)N2CCCC2)c1C	.	1.1	0.96	-8	-5	96
COC(=O)c1sccc1NC(=O)C1C2C=CC(C2)C1C(=O)O (stereo unspecified)	.	1.1	1.4	-6	18	97
Cc1ccc(C2CC(c3cccs3)=NN2S(=O)(=O)c2ccc(C)cc2)cc1 (stereo unspecified)	-24	1	1.1	0	-13	99
c1ccc(CSc2ccc(-c3ccccn3)nn2)cc1	.	0.4	6.5*	58*	139*	106
COc1ccc(N=C2C(=Nc3ccc(OC)cc3)N(c3ccc(OC)cc3)C(=S)N2C(=O)c2ccc(OC)cc2)cc1	-9	1	1.1	-3	0	107
COCCNC(=S)N/N=C(\C)c1ccccc1OC	21	1.1	1.2	-6	-15	90
CCc1ccc(NC(=O)c2cc(C(C)C)on2)cc1	.	0.7	8*	30	137*	121
COc1ccc(CN2C[C@H](Cc3ccccc3)[C@@H](CC(=O)Nc3ccccc3)C2=O)cc1	-21	.	.	.	.	.
SMILES	Pf gamet viab	FLuc act counter	NF-kB neuron act	FLuc inh counter	APP 5'UTR act	STAT1 activator
COc1ccc(CC(=O)Nc2cc(C)ccn2)cc1	.	0.9	1.4	12	-6	106
Cc1ccc(C(=O)N/N=C2\CCc3ccccc32)c(C)c1	4	0.4	5.7*	62*	127	149*
O=C(N/N=C/c1cn(-c2ccccc2)nc1-c1cccs1)c1ccncc1	27	0.9	1	14	26	101
N#Cc1ccc(COC(=O)c2ccc(N3CCCC3)c([N+](=O)[O-])c2)cc1	-1	1	1.1	-2	21	95
Cc1cccc(-c2cc3nc4c(c(NCc5ccco5)n3n2)CCCC4)c1	.	0.9	3.2	14	124	135*
O=C([O-])c1ccccc1-[n+]1c(-c2ccccc2)cc(-c2ccccc2)cc1-c1ccccc1	15	.	.	.	.	.
COC(=O)CC1SC(=O)NC1=Nc1cccc(C)c1 (stereo unspecified)	-9	1	1	1	4	100
COc1cccc(-c2cc(C(=O)N3CCCCCC3)no2)c1	.	0.4	7.2*	62*	151*	122
CSc1ccccc1-c1nnc(-c2ccc(C)cc2)o1	-13	0.3	5*	71*	80	146*
C=CC[C@@H](CC(=O)N[C@H](CO)Cc1ccccc1)C(=O)NC[C@H](OC(=O)[C@@H](CC=C)Cc1ccc(F)cc1)c1ccccc1	7	.	.	.	.	.
CC(C)C(=O)NNc1nc2ccccc2s1	-4	0.9	2	7	28	132*
COc1ccc(-c2cc3nc4n(c(=O)c3s2)CCCCC4)cc1	4	.	.	.	.	.
Cc1ccc(CNC(=O)Cn2nnc3ccccc3c2=O)cc1	-30	0.9	1.2	6	-14	109
CSc1ccccc1NC(=O)C(=O)c1c[nH]c2ccccc12	-2	0.9	1.5	9	34	149*
Cc1cccc(C(=O)Nc2sc3c(c2C#N)CCCCC3)c1	.	0.7	3.6*	32	178*	128
C(=N/Nc1nc(-c2ccccc2)cc(-c2ccccc2)n1)/c1cccnc1	24	0.5	0.49	46	14	120
O=c1[nH]c2cc3c(cc2cc1CN(Cc1ccco1)C(=S)NCCCN1CCOCC1)OCCO3	-5	1.1	1.1	-6	15	97
COc1ccccc1C(=O)N/N=C(\C)c1cccnc1	-19	.	.	.	.	.
c1ccc(-n2cnc3cc(NCc4ccco4)ccc32)cc1	-26	0.6	1.5	40	86	147*
O=C(Nc1ccccc1)N1CCCC2CCCCC21 (stereo unspecified)	.	0.8	2	17	32	131*
CCOC(=O)/C=C/c1cnn(-c2ccccc2)c1	21	0.9	2.2	14	51	138*
CCOc1ccc2nc(NC(=O)CN3CCOCC3)sc2c1	-7	0.4	1.2	61*	-10	118
Cc1ccc(CSc2nnc(-c3ccc4c(c3)OCO4)o2)cc1	-19	1	1.2	1	11	95
Clc1ccc(-c2cc(CSc3ccccc3)on2)cc1	14	1	6.2*	4	.	136*
COc1ccccc1-c1nc(-c2ccccn2)no1	.	0.1	2.5	88*	98	68
NC(=O)c1c(NC(=O)c2cccnc2)sc2c1CCCC2	.	0.8	1.8	23	28	134*
CC(=O)Nc1ccc2nc(NC(=O)COc3ccccc3Cl)sc2c1	9	0.9	0.96	10	32	130*
CC1CCC(N2CCN(C(=O)c3ccccc3F)CC2)CC1 (stereo unspecified)	-41	.	.	.	.	.
CCn1nc(C)c(/C=N/NC(=O)c2c[nH]c3ccccc23)c1C	-2	0.4	1.5	59*	35	126
Cn1ncc(Cl)c1C(=O)Nc1nc2ccc(Cl)cc2s1	3	0.4	2.4	60*	99	150*
